According to ChEMBL document CHEMBL2062503, “Potent and Selective Inhibitors of CK2 Kinase Identified through Structure-Guided Hybridization” (ACS Med Chem Lett, 2012):
Converted amounts (≈) assume the structure as drawn. The source made the active and inactive calls. No cut-off for these calls is given here.

Key:
[1] = test system: SW480; assay: Antiproliferative activity against human SW480 cells by alamar blue assay; assay type: functional
Outline: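 SW480 proliferation was measured with the Alamar Blue read-out, and GI50 is reported in μM.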

[2] = test system: HCT-116; assay: Growth inhibition of human HCT116 cells after 72 hrs by alamar blue assay; assay type: functional; details: HCT-116, 72 h
Outline: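 HCT-116 proliferation was read out by Alamar Blue. GI50 is reported in μM as the mean of at least three experiments.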

[3] = Lipophilicity, log D of the compound; assay type: physicochemical; details: octanol/water
[4] = biological target: T1, Casein kinase II subunit alpha (Homo sapiens, UniProt P68400); assay: Inhibition of CK2alpha in human HCT116 cells assessed as decrease in AKT phosphorylation at S129 residue after 3 to 24 hrs
[5] = biological target: T1, Casein kinase II subunit alpha; assay: Inhibition of full length N-terminus His-tagged human CK2alpha expressed in insect Sf21 cells using BODIPY-FL-RRRDDDSDDD-CONH2 as substrate after 20 mins
[6] = biological target: Cyclin-dependent kinase 2 (Homo sapiens, UniProt P24941); assay: Inhibition of CDK2
[7] = biological target: Glycogen synthase kinase-3 beta (Homo sapiens, UniProt P49841); assay: Inhibition of GSK3beta
[8] = Aqueous solubility of the compound; assay type: physicochemical; details: buffer
Outline: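 Solubility was determined in aqueous medium at pH 7.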

[9] = biological target: Homeodomain-interacting protein kinase 2 (Homo sapiens, UniProt Q9H2X6); assay: Inhibition of HipK2
[10] = Intrinsic clearance in rat liver microsomes; assay type: ADME, Microsome; details: read-out: CLH
[11] = biological target: Voltage-gated inwardly rectifying potassium channel KCNH2 (Homo sapiens, UniProt Q12809); assay: Inhibition of human Erg
[12] = biological target: T2, Cytochrome P450 1A2 (Homo sapiens, UniProt P05177); assay: Inhibition of CYP1A2; assay type: ADME
T2 sequence (P05177 whole entry): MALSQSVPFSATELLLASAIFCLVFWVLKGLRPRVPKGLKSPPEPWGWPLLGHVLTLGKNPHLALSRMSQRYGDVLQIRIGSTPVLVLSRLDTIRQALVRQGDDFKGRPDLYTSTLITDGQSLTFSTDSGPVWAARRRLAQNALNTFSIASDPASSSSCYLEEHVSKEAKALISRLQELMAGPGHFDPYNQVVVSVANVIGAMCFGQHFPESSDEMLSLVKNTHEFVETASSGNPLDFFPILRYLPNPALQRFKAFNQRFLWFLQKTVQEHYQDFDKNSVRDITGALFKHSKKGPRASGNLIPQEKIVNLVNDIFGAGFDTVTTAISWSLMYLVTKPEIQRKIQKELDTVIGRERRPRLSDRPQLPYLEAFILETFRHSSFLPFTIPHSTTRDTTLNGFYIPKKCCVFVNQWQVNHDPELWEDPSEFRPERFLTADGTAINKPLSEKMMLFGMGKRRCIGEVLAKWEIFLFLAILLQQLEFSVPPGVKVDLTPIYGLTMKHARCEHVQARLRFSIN

[13] = Fraction unbound in human plasma; assay type: ADME, cell-free
[14] = test system: HCT-116; assay: Induction of apoptosis in human HCT116 cells assessed as caspase activation; assay type: functional, cell-based
[15] = Oral bioavailability in rat at 10 mg/kg; assay type: ADME, organism-based; details: in vivo
Outline: (§1)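 Rats received one oral dose of 10 mg/kg, and pharmacokinetic parameters were derived from that single administration.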

[16] = test system: MDR1; assay: Apparent permeability from apical to basolateral side in MDCK cells expressing MDR1; assay type: ADME, cell-based, Canis lupus familiaris; details: dog
[17] = Clearance in rat at 10 mg/kg, po; assay type: ADME, organism-based; set-up: dose 10 mg/kg, route oral; details: in vivo; outline: as §1
[18] = AUC in rat at 10 mg/kg, po; assay type: ADME, organism-based; set-up: dose 10 mg/kg, route oral; details: plasma; outline: as §1
[19] = test system: MDR1; assay: Apparent permeability from apical to basolateral side in pig LLC-PK1 cells expressing MDR1; assay type: ADME, cell-based, Sus scrofa

Sequence of Glycogen synthase kinase-3 beta (P49841 whole entry): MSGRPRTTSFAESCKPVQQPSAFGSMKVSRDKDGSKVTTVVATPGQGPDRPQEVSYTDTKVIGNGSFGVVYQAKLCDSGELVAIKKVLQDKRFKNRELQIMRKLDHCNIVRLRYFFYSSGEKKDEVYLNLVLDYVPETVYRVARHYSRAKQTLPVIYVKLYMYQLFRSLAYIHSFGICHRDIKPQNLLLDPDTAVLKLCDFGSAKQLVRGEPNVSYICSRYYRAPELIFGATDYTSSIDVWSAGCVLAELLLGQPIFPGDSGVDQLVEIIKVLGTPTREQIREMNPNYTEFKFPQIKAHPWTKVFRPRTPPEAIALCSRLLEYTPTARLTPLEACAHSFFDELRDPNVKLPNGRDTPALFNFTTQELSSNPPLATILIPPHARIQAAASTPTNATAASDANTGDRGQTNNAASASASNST
Sequence of Voltage-gated inwardly rectifying potassium channel KCNH2 (Q12809 whole entry): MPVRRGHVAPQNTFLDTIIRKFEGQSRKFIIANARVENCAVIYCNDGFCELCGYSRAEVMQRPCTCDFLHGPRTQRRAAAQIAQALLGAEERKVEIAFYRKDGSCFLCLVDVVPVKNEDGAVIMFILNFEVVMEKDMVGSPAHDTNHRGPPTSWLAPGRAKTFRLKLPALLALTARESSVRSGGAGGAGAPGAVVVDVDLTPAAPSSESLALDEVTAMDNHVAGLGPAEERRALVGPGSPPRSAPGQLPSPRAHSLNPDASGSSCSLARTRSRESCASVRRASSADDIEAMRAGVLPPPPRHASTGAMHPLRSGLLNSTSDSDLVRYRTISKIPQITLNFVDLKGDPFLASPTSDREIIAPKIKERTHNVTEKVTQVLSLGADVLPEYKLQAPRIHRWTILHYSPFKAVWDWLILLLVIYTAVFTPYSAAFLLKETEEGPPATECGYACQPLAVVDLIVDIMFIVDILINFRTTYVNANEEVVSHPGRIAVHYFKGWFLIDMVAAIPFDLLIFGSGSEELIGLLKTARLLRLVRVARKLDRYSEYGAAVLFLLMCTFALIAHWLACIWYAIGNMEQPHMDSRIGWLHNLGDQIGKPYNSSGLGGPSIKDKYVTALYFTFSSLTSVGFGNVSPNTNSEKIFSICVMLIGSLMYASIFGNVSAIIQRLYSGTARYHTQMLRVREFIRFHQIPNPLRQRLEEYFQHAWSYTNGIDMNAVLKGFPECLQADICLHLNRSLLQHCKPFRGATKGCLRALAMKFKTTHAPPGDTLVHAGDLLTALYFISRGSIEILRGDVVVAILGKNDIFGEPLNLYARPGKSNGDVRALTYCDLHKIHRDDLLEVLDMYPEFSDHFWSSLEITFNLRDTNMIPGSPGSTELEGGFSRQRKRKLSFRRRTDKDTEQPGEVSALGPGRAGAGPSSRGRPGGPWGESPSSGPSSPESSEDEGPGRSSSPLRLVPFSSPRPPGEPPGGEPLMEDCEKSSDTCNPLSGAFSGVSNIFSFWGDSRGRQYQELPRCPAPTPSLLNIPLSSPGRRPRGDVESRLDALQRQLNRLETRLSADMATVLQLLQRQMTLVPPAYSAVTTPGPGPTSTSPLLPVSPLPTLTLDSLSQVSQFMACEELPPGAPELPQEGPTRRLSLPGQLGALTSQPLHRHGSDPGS
Sequence of Homeodomain-interacting protein kinase 2 (Q9H2X6 whole entry): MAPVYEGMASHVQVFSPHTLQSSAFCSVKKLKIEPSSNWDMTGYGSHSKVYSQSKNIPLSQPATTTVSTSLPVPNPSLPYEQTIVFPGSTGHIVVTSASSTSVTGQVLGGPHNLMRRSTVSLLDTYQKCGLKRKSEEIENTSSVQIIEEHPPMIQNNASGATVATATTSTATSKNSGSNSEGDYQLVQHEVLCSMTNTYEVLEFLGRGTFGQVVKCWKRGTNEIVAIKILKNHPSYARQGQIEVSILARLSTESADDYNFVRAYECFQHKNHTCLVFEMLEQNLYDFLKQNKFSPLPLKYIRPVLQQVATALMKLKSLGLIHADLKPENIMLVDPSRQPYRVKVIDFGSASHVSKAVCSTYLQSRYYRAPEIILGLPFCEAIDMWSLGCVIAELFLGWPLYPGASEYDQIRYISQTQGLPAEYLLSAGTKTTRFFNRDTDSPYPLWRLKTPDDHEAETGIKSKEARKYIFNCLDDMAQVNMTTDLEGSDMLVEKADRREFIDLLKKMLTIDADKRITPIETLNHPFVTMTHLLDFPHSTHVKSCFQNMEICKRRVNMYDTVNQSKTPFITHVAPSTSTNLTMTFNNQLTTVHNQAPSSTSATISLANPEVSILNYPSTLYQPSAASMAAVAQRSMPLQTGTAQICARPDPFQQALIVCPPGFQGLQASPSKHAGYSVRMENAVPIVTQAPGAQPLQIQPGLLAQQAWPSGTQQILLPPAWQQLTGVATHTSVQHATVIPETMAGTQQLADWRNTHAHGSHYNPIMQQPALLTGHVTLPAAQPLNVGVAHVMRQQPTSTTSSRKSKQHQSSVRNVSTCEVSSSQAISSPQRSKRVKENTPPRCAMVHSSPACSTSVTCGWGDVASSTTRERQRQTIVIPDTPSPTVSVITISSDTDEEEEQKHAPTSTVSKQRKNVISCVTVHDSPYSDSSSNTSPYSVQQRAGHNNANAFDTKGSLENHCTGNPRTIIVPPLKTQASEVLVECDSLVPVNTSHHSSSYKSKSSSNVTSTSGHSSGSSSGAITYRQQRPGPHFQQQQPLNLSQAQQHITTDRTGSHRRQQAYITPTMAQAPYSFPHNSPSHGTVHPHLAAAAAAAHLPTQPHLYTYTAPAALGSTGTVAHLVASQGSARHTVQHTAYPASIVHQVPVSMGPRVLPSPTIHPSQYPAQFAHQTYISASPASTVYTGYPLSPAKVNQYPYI
T1 sequence (P68400 whole entry): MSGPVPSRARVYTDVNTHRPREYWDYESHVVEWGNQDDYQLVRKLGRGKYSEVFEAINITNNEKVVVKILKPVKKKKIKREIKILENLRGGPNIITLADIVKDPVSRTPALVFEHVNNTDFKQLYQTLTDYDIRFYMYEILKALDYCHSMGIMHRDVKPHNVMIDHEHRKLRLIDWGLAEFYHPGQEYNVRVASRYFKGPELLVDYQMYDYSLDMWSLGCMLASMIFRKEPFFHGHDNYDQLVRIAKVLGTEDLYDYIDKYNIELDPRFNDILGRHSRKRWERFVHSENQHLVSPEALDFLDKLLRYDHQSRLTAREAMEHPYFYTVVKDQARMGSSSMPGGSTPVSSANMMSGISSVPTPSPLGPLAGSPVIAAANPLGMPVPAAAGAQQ

SMILES	GI50 [1]	GI50 [2]	logD [3]	solubility [8]	fraction unbound [13]	further results
CC(=O)N(C)c1ccc2ccn(-c3cc(NC4CC4)n4ncc(C#N)c4n3)c2c1			2.9	< 1 µM		IC50 [4]: 34 nM; IC50 [5]: 11 nM; IC50 [6]: > 30000 nM; IC50 [7]: 1400 nM; IC50 [9]: < 3 nM; CLint scaled [10]: 100 mL/min/kg
COc1ccc(-c2cc(Nc3ccn(C)n3)n3ncc(C#N)c3n2)cc1		4500 nM				
CC(=O)Nc1ccc2cnn(-c3cc(NC4CC4)n4ncc(C#N)c4n3)c2c1	5000 nM	3700 nM				IC50 [5]: 26 nM; IC50 [6]: > 30000 nM; IC50 [7]: 700 nM; IC50 [11]: > 33000 nM; IC50 [9]: 50 nM
N#Cc1cnn2c(N)cc(-c3cccs3)nc12		> 30000 nM				
COC(=O)CCn1cc(-c2cc(NC3CC3)n3ncc(C#N)c3n2)c2cc(NC(C)=O)ccc21	6600 nM					
CC(=O)Nc1ccc2ccn(-c3cc(NCCN4CCCC4)n4ncc(C#N)c4n3)c2c1			2.2	15 µM (≈ 6.43 µg/mL)	0.056	
CS(=O)(=O)Cc1ccc2ccn(-c3cc(NC4CC4)n4ncc(C#N)c4n3)c2c1		16400 nM	2.5	< 1 µM	0.018	
COc1ccc(-c2cc(NC3CC3)n3ncc(C#N)c3n2)cc1		14000 nM				
CC(=O)Nc1ccc2ccn(-c3cc(NCCCN4CCCC4)n4ncc(C#N)c4n3)c2c1	13000 nM		1.8	> 1000 µM	0.067	AUC [18]: 0.065 µM·h; Papp A→B [19]: ≤ 5 ×10⁻⁶ cm/s
N#Cc1cnn2c(NC3CC3)cc(-n3ccc4ccc(CO)cc43)nc12		10100 nM	3.1	< 1 µM	0.019	
CC(=O)Nc1ccc2c(c1)c(-c1cc(NC3CC3)n3ncc(C#N)c3n1)cn2CCC(=O)O						IC50 [6]: > 30000 nM; IC50 [7]: 6000 nM; IC50 [9]: 570 nM
CC(=O)Nc1ccc2ccn(-c3cc(NCCN4CCOCC4)n4ncc(C#N)c4n3)c2c1	> 30000 nM			2 µM (≈ 0.889 µg/mL)	0.11	Papp A→B [19]: ≤ 5 ×10⁻⁶ cm/s
COc1ccncc1-c1cc(NC2CC2)n2ncc(C#N)c2n1	15000 nM	16000 nM				
N#Cc1cnn2c(N)cc(-c3ccccc3)nc12		> 30000 nM				
CC(=O)Nc1cc2c(ccn2-c2cc(NC3CC3)n3ncc(C#N)c3n2)cc1C		> 30000 nM				
CC(=O)Nc1ccc2ccn(-c3cc(NCCCN(C)C)n4ncc(C#N)c4n3)c2c1	25000 nM		1.6	750 µM (≈ 312 µg/mL)	0.1	IC50 [4]: 1200 nM; IC50 [5]: 30 nM; IC50 [6]: > 30000 nM; IC50 [7]: 2600 nM; IC50 [9]: 60 nM

Continued by falling GI50 [2], values first:

GI50 [1]	GI50 [2]	logD [3]	solubility [8]	fraction unbound [13]	SMILES	further results
2100 nM	3000 nM				CC(=O)Nc1cnc2ccn(-c3cc(NC4CC4)n4ncc(C#N)c4n3)c2c1	IC50 [5]: < 3 nM; IC50 [6]: > 30000 nM; IC50 [7]: 1000 nM; IC50 [9]: 20 nM; IC50 [12]: > 20000 nM
	2800 nM	2.6	8 µM (≈ 3.23 µg/mL)	0.041	CC(=O)Nc1ccc2ccn(-c3cc(NCCCCO)n4ncc(C#N)c4n3)c2c1	
4500 nM	2700 nM				CC(=O)Nc1ccc2c(c1)c(-c1cc(NC3CC3)n3ncc(C#N)c3n1)cn2CCO	
3200 nM	2300 nM				CC(=O)Nc1ccc2c(c1)c(-c1cc(NC3CC3)n3ncc(C#N)c3n1)cn2CCCO	
2500 nM	2200 nM	2.2	1 µM (≈ 0.387 µg/mL)	0.124	CC(=O)Nc1ccc2ccn(-c3cc(NC4COC4)n4ncc(C#N)c4n3)c2c1	
700 nM	700 nM				CC(=O)Nc1ccc2[nH]cc(-c3cc(NC4CC4)n4ncc(C#N)c4n3)c2c1	IC50 [4]: 77 nM; IC50 [5]: 5 nM; IC50 [6]: 14000 nM; IC50 [7]: 250 nM; IC50 [9]: < 3 nM
1100 nM	700 nM				CC(=O)Nc1ccc2c(c1)c(-c1cc(NC3CC3)n3ncc(C#N)c3n1)cn2C	
730 nM	530 nM				CC(=O)Nc1ccc2c(c1)N(c1cc(NC3CC3)n3ncc(C#N)c3n1)CC2	IC50 [11]: > 33000 nM
1000 nM	530 nM	3.3	< 10 µM	< 0.01	CC(=O)Nc1ccc2ccn(-c3cc(NC4CC4)n4ncc(C#N)c4n3)c2c1	Activity [14]: Active; bioavailability [15]: 5%; Papp A→B [16]: 22 ×10⁻⁶ cm/s; IC50 [6]: 26000 nM; IC50 [7]: 130 nM; CL/F [17]: 10 mL/min/kg; IC50 [11]: 8600 nM; IC50 [9]: 30 nM; IC50 [12]: 100 nM
560 nM	460 nM				CC(=O)Nc1ccc2ccn(-c3cc(Nc4ccn(C)n4)n4ncc(C#N)c4n3)c2c1	
